From article PMC6925336 (European journal of pharmaceutical sciences : official …, 2019)
Where “and” joins values, the source holds several entries; their conditions need not be identical. Identical values can stand only once.

Key:
[1] = tested on: cleaved caspase-3; format: in vivo, mice bearing G3MB; conditions: 20 mg/kg IV single dose, at 24 hours post-dose; not statistically significant
Procedure, shortened: (§1)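 G3MB-bearing mice (N=21), enrolled at ~1×10^7 photons/sec, were randomized to vehicle or one 20 mg/kg IV bolus. Brains were harvested pre-dose and at 1, 2, 6 and 24 h post-dose and fixed in paraformaldehyde. Immunohistochemistry was done for pCHK1 S345, γ-H2AX and cleaved caspase-3. Scanned slides were quantified as percent positive-staining cells.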

[2] = Cerebral microdialysis, brain ECF, non-tumor bearing; format: in vivo, CD-1 nude mice (non-tumor bearing); conditions: 10 mg/kg SQ
Procedure, shortened: (§2)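 Female CD-1 nude mice, non-tumor-bearing (N=7) or with cortical G3MB implants enrolled at ~1×10^7 photons/sec (N=8). Stereotactic cortical guide cannula; 1 mm probe (38 kDa MWCO) perfused with Ringer's at 0.5 µl/min, 1 h equilibration. Single 10 mg/kg SQ dose. Hourly dialysate to 24 h; plasma at 0.25, 6.5 and 24 h. LC-MS/MS. Unbound ECF = dialysate/probe recovery. Population PK model gave per-mouse AUCs and ECF rate constants.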

[3] = adult patients, recommended phase II dosage of 105 mg/m^2; ref Hong et al., 2016; cited from earlier work
[4] = Plasma pharmacokinetic study, 10 mg/kg SQ, population model; format: in vivo, CD-1 nude mice bearing G3MB; conditions: for AUC: Model-derived AUCplasma, total plasma
Procedure, shortened: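 Nine female CD-1 nude mice carrying orthotopic mouse G3MB cells (enrolled at ~1×10^7 photons/sec) got 10 mg/kg SQ in 20% w/v Captisol. Population design: 2–3 samples per mouse up to 24 h, […]. Plasma assayed by LC-MS/MS. Fit with a two-compartment model with first-order absorption and linear elimination (apparent parameters); FOCE with interaction; log-normal inter-individual variability.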

[5] = tested on: γ-H2AX; assay: Pharmacodynamic study, immunohistochemistry of G3MB tumor tissue: γ-H2AX; format: in vivo, mice bearing G3MB
Procedure, shortened: as §1

[6] = Cerebral microdialysis, tumor ECF, mice bearing G3MB; format: in vivo, CD-1 nude mice bearing G3MB
Procedure, shortened: as §2

[7] = Plasma pharmacokinetic study, 20 mg/kg IV, PK/PD model; format: in vivo, CD-1 nude mice bearing G3MB; conditions: plasma model re-estimated with 20 mg/kg IV data
Procedure, shortened: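 Nine female CD-1 nude mice with orthotopic G3MB (~1×10^7 photons/sec) got 20 mg/kg prexasertib mesylate IV in 20% w/v Captisol. Sparse sampling: 2–3 plasma samples per mouse to 24 h, LC-MS/MS.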

[8] = tested on: pCHK1 S345; assay: Pharmacodynamic study, immunohistochemistry of G3MB tumor tissue: pCHK1 S345; format: in vivo, mice bearing G3MB
Procedure, shortened: as §1

[9] = Plasma protein binding by equilibrium dialysis; format: in vitro ADME, mouse
Procedure, shortened: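 Equilibrium dialysis. CD-1 mouse plasma (sodium heparin) was spiked at final 2–2000 ng/ml (eight levels), in triplicate, against blank Ringer's solution. Rotated at 37°C for 24 h, then both sides sampled. Fraction unbound = buffer-side concentration / plasma-side total concentration.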

[10] = 10 mg/kg SQ, apparent parameter
[11] = PK/PD model, fixed based upon a sensitivity analysis
[12] = 10 mg/kg SQ, ECF model, G3MB mice

Structure (SMILES): COc1cccc(OCCCN)c1-c1cc(Nc2cnc(C#N)cn2)n[nH]1 [prexasertib, 5-(5-[2-(3-Aminopropoxy)-6-methoxyphenyl]-1H-pyrazol-3-yl}amino)pyrazine-2-carbonitrile methanesulfonate hydrate]
- Increase of cleaved caspase-3 [1]: 1.4 fold
- θNTB on CLef, proportional shift for NTB mice, estimate (RSE%) ([2]; ECF model): 2.20 (38%)
- θNTB on CLin, proportional shift for NTB mice, estimate (RSE%) ([2]; ECF model): 0.93 (45%)
- θNTB on kb45, proportional shift for NTB mice, estimate (RSE%) ([2]; ECF model): 5.90 (77%)
- θNTB on kb54, proportional shift for NTB mice, estimate (RSE%) ([2]; ECF model): 17.9 (32%)
- Time of maximum brain ECF concentrations post-dose ([2]; NTB mice): 1 h
- AUCplasma of unbound prexasertib (mean ± SD) ([2]; NTB mice, at 24 hours post-dose, from total exposure and FU): 271 ± 23 ng·h/mL
- Unbound AUCECF (mean ± SD) ([2]; brain ECF, NTB mice, at 24 hours post-dose): 24.8 ± 11.8 ng·h/mL and 24.8 ng·h/mL
- Plasma exposure AUCplasma, 0−∞ (mean ±SD) [3]: 2410 ± 1229 ng·h/mL
- CL, plasma (central) clearance, estimate (RSE%) [4, 10]: 5.64 (4.3%) l/h/kg
- Q, tissue (peripheral) clearance, estimate (RSE%) [4, 10]: 0.58 (13%) l/h/kg
- Vc, plasma (central) volume, estimate (RSE%) [4, 10]: 1.81 (18%) l/kg
- Vp, tissue (peripheral) volume, estimate (RSE%) [4, 10]: 3.42 (8.0%) l/kg
- ka, absorption rate constant, estimate (RSE%) ([4]; 10 mg/kg SQ, plasma population model): 1.07 (12%) h^−1
- half-life ([4]; female, CD-1 nude, mouse, plasma, subcutaneous, 10 mg/kg): 4.5 h
- AUC ([4]; female, CD-1 nude, mouse, plasma, subcutaneous, 10 mg/kg, 0−∞ (mean ± SD), 10 mg/kg SQ): 1820 ± 462 ng·h/mL
- AUC ([4]; female, CD-1 nude, mouse, plasma, subcutaneous, 10 mg/kg, 0−∞, range, 10 mg/kg SQ): 1460 to 2880 ng·h/mL
- Time of peak induction of γ-H2AX after the dose ([5]; 20 mg/kg IV single dose): 2 h
- Time γ-H2AX was elevated above baseline ([5]; 20 mg/kg IV single dose): at least 6 hours
- pH2Ax Emax, maximum extent of stimulation [5, 11]: 5.0 (-)
- kb45, peripheral rate constant, estimate (RSE%) [6, 12]: 0.39 (24%) h^−1
- kb54, peripheral rate constant, estimate (RSE%) [6, 12]: 0.05 (41%) h^−1
- Time of maximum tumor ECF concentrations post-dose ([6]; 10 mg/kg SQ, mice bearing G3MB): 1 h
- Unbound AUCECF (mean ± SD) ([6]; 10 mg/kg SQ, tumor ECF, tumor-bearing mice, at 24 hours post-dose): 47.3 ± 17 ng·h/mL
- Kp uu ([6]; CD-1 nude, mouse, tumor ECF (microdialysate) / unbound plasma, subcutaneous, 10 mg/kg): 0.17 ± 0.08
- CL, plasma clearance, estimate (RSE%) [7]: 6.03 (8.0%) l/h/kg
- Q, tissue (peripheral) clearance, estimate (RSE%) [7]: 0.807 (10%) l/h/kg
- Vc, plasma volume, estimate (RSE%) [7]: 2.67 (13%) l/kg
- Vp, tissue (peripheral) volume, estimate (RSE%) [7]: 3.79 (6.0%) l/kg
- ka, absorption rate constant, estimate (RSE%) [7]: 1.16 (10%) h^−1
- Time of peak induction of pCHK1 S345 after the dose ([8]; 20 mg/kg IV single dose): 2 hours
- Time pCHK1 S345 stayed above baseline after the dose ([8]; 20 mg/kg IV single dose): at least 6 hours
- Peak in pCHK1 S345 nuclear staining ([8]; 20 mg/kg IV single dose, at 2 hours): 2.2 fold
- EC50 at 20 mg/kg ([8]; Mus musculus, iv, read-out: pCHK1 S345 EC50, prexasertib ECF concentration for 50% stimulation of maximum function of kin, estimate (RSE%), PK/PD model, 20 mg/kg IV, tumor ECF, preliminary): 0.0102 µg/mL
- pCHK1 S345 EC50, prexasertib ECF concentration for 50% stimulation of maximum function of kin, estimate (RSE%) ([8]; PK/PD model, 20 mg/kg IV, tumor ECF, preliminary, 20 mg/kg): 10.15 (26.5%) ng/ml
- pCHK1 S345 Emax, maximum extent of stimulation [8, 11]: 2.0 (-)
- Binding to the dialysis membrane of the Equilibrium Dialyzer plate [9]: negligibly bound
- fraction unbound at 24 h ([9]; CD-1, mouse, plasma): 0.11
